These results are taken from ChEMBL document CHEMBL2390864, “Artemisinin-derived dimer phosphate esters as potent anti-cytomegalovirus (anti-CMV) and anti-cancer agents: a structure-activity study” (Bioorg Med Chem, 2013).

A value given as a limit tells only on which side of the number the result lay.

Usually IC50 stands for the midpoint of a concentration-inhibition curve. A high value points to weaker potency. In general, EC50 refers to the concentration giving half of the maximal effect. The low end stands for a more potent agent, the high end for a less potent agent.

Data set [1] in a line: Therapeutic index, ratio of IC50 for PHA-stimulated human PBMC cells to IC50 for human JURKAT-TALL cells. It counts as cell-based. As to conditions: PHA-stimulated PBMC cells versus JURKAT-TALL cells, read-out: Ratio IC50. A digest of the protocol:
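The therapeutic index is the IC50 in PHA-stimulated PBMCs (PHA 10 µg/ml for 24 h, then drug for 48 h, AlamarBlue) divided by the IC50 in Jurkat cells (drug for 48 h, AlamarBlue).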

The subject of a further data set is PBMC. Kind of data set: Cytotoxicity against PHA-stimulated human PBMC cells after 48 hrs by Alamar Blue assay. It counts as cell-based. Summed up:
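PBMCs came from 4 consenting healthy volunteers and were stimulated with phytohemagglutinin (10 µg/ml) for 24 h. Drug or vehicle was then added for a further 48 h, and viability was read by AlamarBlue. IC50 is the average of 4 experiments, each run in triplicate.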
Background: Alamar Blue is a resazurin reagent that responds to reducing activity.

Data set [2] can be described thus: Cytotoxicity against human JURKAT-TALL cells after 48 hrs by Alamar Blue assay. In kind it is functional, cell-based. Summed up: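 Jurkat T-ALL cells were treated with compound for 48 h, and growth inhibition was read by AlamarBlue assay to give IC50.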
The test system of the next data set is Cytomegalovirus. Kind of data set: Antiviral activity against Cytomegalovirus infected in HFF after 72 hrs by luciferase reporter gene assay. It counts as functional, organism-based. As to conditions: Human betaherpesvirus 5, 72 h. Summed up:
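Human foreskin fibroblasts (HFFs) were infected with CMV and treated with compound across a dose range. Luciferase activity was read at 72 h post infection as a marker of late CMV gene expression. EC50 was derived from this read-out.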
A general note: In a reporter assay the amount or activity of a reporter protein is the signal.

A short description of data set [3]: Selectivity index, ratio of CC50 for HFF to EC50 for Cytomegalovirus.

As for `C[C@H]1[C@@H](CC(COP(=O)(Oc2ccccc2)Oc2ccccc2)C[C@H]2O[C@@H]3O[C@@]4(C)CC[C@H]5[C@H](C)CC[C@@H]([C@H]2C)[C@@]35OO4)O[C@@H]2O[C@@]3(C)CC[C@H]4[C@H](C)CC[C@@H]1[C@@]24OO3` (stereo partly specified), the selectivity ratio in data set [1] was 14.8. The IC50 was 1480 nM with PBMC and 100 nM in data set [2]. Besides, the EC50 with Cytomegalovirus was found to be 39 nM. Further, the “Ratio CC50/EC50” value in data set [3] turned out to be 1500.
For `C[C@H]1[C@@H](CC(COP(=O)(Oc2ccc(Cl)cc2)Oc2ccc(Cl)cc2)C[C@H]2O[C@@H]3O[C@@]4(C)CC[C@H]5[C@H](C)CC[C@@H]([C@H]2C)[C@@]35OO4)O[C@@H]2O[C@@]3(C)CC[C@H]4[C@H](C)CC[C@@H]1[C@@]24OO3` (stereo partly specified), the selectivity ratio in data set [1] is over 263. Also, the IC50 in the data set on PBMC was over 40000 nM; in data set [2], 152 nM. A half-maximal effect in the data set on Cytomegalovirus (EC50) was put at 66 nM.
The like results for `C[C@H]1[C@@H](CC(COP(=S)(Oc2ccccc2)Oc2ccccc2)C[C@H]2O[C@@H]3O[C@@]4(C)CC[C@H]5[C@H](C)CC[C@@H]([C@H]2C)[C@@]35OO4)O[C@@H]2O[C@@]3(C)CC[C@H]4[C@H](C)CC[C@@H]1[C@@]24OO3` (stereo partly specified) were, in that order, over 22.9, over 40000 nM, 1750 nM and 78 nM.
For `C[C@H]1[C@@H](CC(COP2(=S)Oc3ccccc3-c3ccccc3O2)C[C@H]2O[C@@H]3O[C@@]4(C)CC[C@H]5[C@H](C)CC[C@@H]([C@H]2C)[C@@]35OO4)O[C@@H]2O[C@@]3(C)CC[C@H]4[C@H](C)CC[C@@H]1[C@@]24OO3` (stereo partly specified) the same measures were over 20.7, over 40000 nM, 1930 nM and 70 nM.
Consider `C[C@H]1[C@@H](CC(COP2(=O)Oc3ccccc3-c3ccccc3O2)C[C@H]2O[C@@H]3O[C@@]4(C)CC[C@H]5[C@H](C)CC[C@@H]([C@H]2C)[C@@]35OO4)O[C@@H]2O[C@@]3(C)CC[C@H]4[C@H](C)CC[C@@H]1[C@@]24OO3` (stereo partly specified), for which the selectivity ratio in data set [1] turned out to be 10.4. Further, the half-inhibitory concentration (IC50) came out at 2280 nM in the data set with PBMC and 220 nM in data set [2]. This compound also returned an EC50 in the data set on Cytomegalovirus of 72 nM.
The like results for `CC(C)c1ccc(OP(=O)(OCC(C[C@H]2O[C@@H]3O[C@@]4(C)CC[C@H]5[C@H](C)CC[C@@H]([C@H]2C)[C@@]35OO4)C[C@H]2O[C@@H]3O[C@@]4(C)CC[C@H]5[C@H](C)CC[C@@H]([C@H]2C)[C@@]35OO4)Oc2ccc(C(C)C)cc2)cc1` (stereo partly specified) were, in that order, over 78.3, over 40000 nM, 511 nM and 300 nM.
In turn, `C[C@H]1[C@@H](CC(CO)C[C@H]2O[C@@H]3O[C@@]4(C)CC[C@H]5[C@H](C)CC[C@@H]([C@H]2C)[C@@]35OO4)O[C@@H]2O[C@@]3(C)CC[C@H]4[C@H](C)CC[C@@H]1[C@@]24OO3` (stereo partly specified) had an EC50 in the data set on Cytomegalovirus of 160 nM.
Turning to `C[C@H]1[C@@H](CC(COP(=O)(OC2CCCCC2)OC2CCCCC2)C[C@H]2O[C@@H]3O[C@@]4(C)CC[C@H]5[C@H](C)CC[C@@H]([C@H]2C)[C@@]35OO4)O[C@@H]2O[C@@]3(C)CC[C@H]4[C@H](C)CC[C@@H]1[C@@]24OO3` (stereo partly specified), the selectivity ratio in data set [1] worked out at 7.1. The IC50 in the data set with PBMC turned out to be 2030 nM; in data set [2], 287 nM. Besides, the concentration for a half-maximal effect (EC50) in the data set on Cytomegalovirus came to 44 nM.
Regarding `COc1cccc2c1C(=O)c1c(O)c3c(c(O)c1C2=O)C[C@@](O)(C(=O)CO)C[C@@H]3O[C@H]1C[C@H](N)[C@H](O)[C@H](C)O1` [DOXORUBICIN], the IC50 in the data set with PBMC came out at 271 nM; in data set [2], 9.6 nM.
`Cc1cccc(C)c1OP(=O)(OCC(C[C@H]1O[C@@H]2O[C@@]3(C)CC[C@H]4[C@H](C)CC[C@@H]([C@H]1C)[C@@]24OO3)C[C@H]1O[C@@H]2O[C@@]3(C)CC[C@H]4[C@H](C)CC[C@@H]([C@H]1C)[C@@]24OO3)Oc1c(C)cccc1C` (stereo partly specified): the selectivity ratio in data set [1] is over 135. Further, the 50% inhibitory concentration (IC50) was over 40000 nM in the data set on PBMC and 296 nM in data set [2]. Further, in the data set with Cytomegalovirus, the EC50 came out at 71 nM.
Regarding `C[C@H]1[C@@H](CC(COP(=O)(O)Oc2ccccc2)C[C@H]2O[C@@H]3O[C@@]4(C)CC[C@H]5[C@H](C)CC[C@@H]([C@H]2C)[C@@]35OO4)O[C@@H]2O[C@@]3(C)CC[C@H]4[C@H](C)CC[C@@H]1[C@@]24OO3` (stereo partly specified), the 50% inhibitory concentration (IC50) in the data set with PBMC is over 40000 nM; in data set [2] it was 7440 nM. In addition, the half-maximal effective concentration (EC50) with Cytomegalovirus was over 300 nM.
With `C[C@H]1[C@H](OC(=O)CCC(=O)O)O[C@@H]2O[C@@]3(C)CC[C@H]4[C@H](C)CC[C@@H]1[C@@]24OO3` [SODIUM ARESUNATE], in data set [1], the selectivity ratio came out at 4. Besides, the values for the IC50 (in the data set with PBMC; in data set [2]) were 27400 nM and 6890 nM, respectively. In the data set on Cytomegalovirus, this compound showed a 50% effective concentration (EC50) of 18500 nM.
Consider `CO[C@H]1O[C@@H]2O[C@@]3(C)CC[C@H]4[C@H](C)CC[C@@H]([C@H]1C)[C@@]24OO3`, for which the figures for the concentration for half-maximal inhibition (IC50) (in the data set with PBMC; in data set [2]) were over 100000 nM and over 30000 nM, respectively. The EC50 in the data set with Cytomegalovirus worked out at 5300 nM.
